# Assay results: ChEMBL document CHEMBL3124924, “Bifunctional ethyl 2-amino-4-methylthiazole-5-carboxylate derivatives: synthesis and in vitro biological evaluation as antimicrobial and anticancer agents” (2014)
# System: NCI-H522
# Experiment: Cytotoxicity against human NCI-H522 cells assessed as growth inhibition at 10 uM after 48 hrs by SRB assay
# Format: functional
# Details: NCI-H522, 48 h, read-out: GI
# How it was run: (§1)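 NCI-60 one-dose primary screen run by the NCI Drug Evaluation Branch across the full 60-line panel. Single high-dose treatment with 48 h continuous drug exposure. Cell growth estimated by sulforhodamine B protein staining. Results given as percent growth of treated cells and expressed as percentage growth inhibition.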
row,SMILES,inhibition of growth at 10 µM
1,Cc1nc(NC(=S)Nc2ccc(F)cc2)sc1C(=O)NN,< 10%

# System: Pseudomonas aeruginosa
# Experiment: Bactericidal activity against Pseudomonas aeruginosa ATCC 27853 after 18 hrs
# Format: functional
# Details: ATCC 27853, 18 h
# How it was run: (§2)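 Continuation of the broth-dilution MIC test. A loopful from each tube without visible growth spread on a quarter of a Mueller-Hinton agar plate and incubated 18 h. Lowest concentration giving no growth on subculture taken as the MBC.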
row,SMILES,MBC
1,Cc1nc(NC(=S)Nc2ccc(F)cc2)sc1C(=O)NN,50 µg/mL

# System: Escherichia coli
# Experiment: Antibacterial activity against Escherichia coli ATCC 25922 assessed as growth inhibition at 1 mg/mL after 24 hrs by agar-cup diffusion method
# Format: functional
# Details: ATCC 25922, 24 h, read-out: DIZ
# How it was run: (§3)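 Agar-cup diffusion: 1 mL of 6 h broth culture seeded per 100 mL molten sterile agar at 45 °C and poured into plates. 8 mm cups cut, each filled with 0.1 mL of 1 mg/mL test solution. Incubated 37 °C for 24 h, 48 h for C. albicans. DMSO control per organism. Inhibition zone diameter in mm, mean of three measurements.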
row,SMILES,zone of inhibition at 1000 µg/mL
1,Cc1nc(NC(=S)Nc2ccc(F)cc2)sc1C(=O)NN,> 13 mm

# System: HT-29
# Experiment: Cytotoxicity against human HT-29 cells assessed as growth inhibition at 10 uM after 48 hrs by SRB assay
# Format: functional
# Details: HT-29, 48 h, read-out: GI
# How it was run: as §1
row,SMILES,inhibition of growth at 10 µM
1,Cc1nc(NC(=S)Nc2ccc(F)cc2)sc1C(=O)NN,< 10%

# System: Escherichia coli
# Experiment: Antibacterial activity against Escherichia coli ATCC 25922 assessed as growth inhibition after 48 hrs by two-fold serial dilution assay
# Format: functional
# Details: ATCC 25922, 48 h
# How it was run: (§4)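 Twofold serial broth dilution run on compounds giving inhibition zones of 13 mm or more. Organisms pre-grown in suitable broth at 37 °C, 24 h for bacteria and 48 h for fungi. Dilution series 200, 100, 50, 25, 12.5, 6.25. Each 5 mL tube inoculated with 0.1 mL and incubated 37 °C for 48 h. Tubes scored for presence or absence of growth.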
row,MIC,SMILES
1,12.5 µg/mL,Cc1nc(NC(=S)Nc2ccc(F)cc2)sc1C(=O)NN

# System: SK-MEL-2
# Experiment: Cytotoxicity against human SK-MEL-2 cells assessed as growth inhibition at 10 uM after 48 hrs by SRB assay
# Format: functional
# Details: SK-MEL-2, 48 h, read-out: GI
# How it was run: as §1
row,SMILES,inhibition of growth at 10 µM
1,Cc1nc(NC(=S)Nc2ccc(F)cc2)sc1C(=O)NN,30%

# System: not listed separately
# Experiment: Cytotoxicity against human UO31 cells assessed as growth inhibition at 10 uM after 48 hrs by SRB assay
# Format: functional
# Details: UO-31, 48 h, read-out: GI
# How it was run: as §1
row,SMILES,inhibition of growth at 10 µM
1,Cc1nc(NC(=S)Nc2ccc(F)cc2)sc1C(=O)NN,11%

# System: Bacillus spizizenii
# Experiment: Antibacterial activity against Bacillus subtilis ATCC 6633 assessed as growth inhibition after 48 hrs by two-fold serial dilution assay
# Format: functional
# Details: ATCC 6633, 48 h
# How it was run: as §4
row,MIC,SMILES
1,12.5 µg/mL,Cc1nc(NC(=S)Nc2ccc(F)cc2)sc1C(=O)NN

# System: RPMI-8226
# Experiment: Cytotoxicity against human RPMI8226 cells assessed as growth inhibition at 10 uM after 48 hrs by SRB assay
# Format: functional
# Details: RPMI-8226, 48 h, read-out: GI
# How it was run: as §1
row,SMILES,inhibition of growth at 10 µM
1,Cc1nc(NC(=S)Nc2ccc(F)cc2)sc1C(=O)NN,< 10%

# System: Bacillus spizizenii
# Experiment: Antibacterial activity against Bacillus subtilis ATCC 6633 assessed as growth inhibition at 1 mg/mL after 24 hrs by agar-cup diffusion method
# Format: functional
# Details: ATCC 6633, 24 h, read-out: DIZ
# How it was run: as §3
row,SMILES,zone of inhibition at 1000 µg/mL
1,Cc1nc(NC(=S)Nc2ccc(F)cc2)sc1C(=O)NN,> 13 mm

# System: T47D
# Experiment: Cytotoxicity against human T47D cells assessed as growth inhibition at 10 uM after 48 hrs by SRB assay
# Format: functional
# Details: read-out: GI
# How it was run: as §1
row,SMILES,inhibition of growth at 10 µM
1,Cc1nc(NC(=S)Nc2ccc(F)cc2)sc1C(=O)NN,2.52%

# System: HOP-92
# Experiment: Cytotoxicity against human HOP92 cells assessed as growth inhibition at 10 uM after 48 hrs by SRB assay
# Format: functional
# Details: HOP-92, 48 h, read-out: GI
# How it was run: as §1
row,SMILES,inhibition of growth at 10 µM
1,Cc1nc(NC(=S)Nc2ccc(F)cc2)sc1C(=O)NN,33.7%

# System: Staphylococcus aureus
# Experiment: Antibacterial activity against Staphylococcus aureus ATCC 6538 assessed as growth inhibition after 48 hrs by two-fold serial dilution assay
# Format: functional
# Details: ATCC 6538, 48 h
# How it was run: as §4
row,MIC,SMILES
1,6.25 µg/mL,Cc1nc(NC(=S)Nc2ccc(F)cc2)sc1C(=O)NN

# System: MOLT-4
# Experiment: Cytotoxicity against human MOLT4 cells assessed as growth inhibition at 10 uM after 48 hrs by SRB assay
# Format: functional
# Details: MOLT-4, 48 h, read-out: GI
# How it was run: as §1
row,SMILES,inhibition of growth at 10 µM
1,Cc1nc(NC(=S)Nc2ccc(F)cc2)sc1C(=O)NN,< 10%

# System: Escherichia coli
# Experiment: Bactericidal activity against Escherichia coli ATCC 25922 after 18 hrs
# Format: functional
# Details: ATCC 25922, 18 h
# How it was run: as §2
row,SMILES,MBC
1,Cc1nc(NC(=S)Nc2ccc(F)cc2)sc1C(=O)NN,12.5 µg/mL

# System: Staphylococcus aureus
# Experiment: Bactericidal activity against Staphylococcus aureus ATCC 6538 after 18 hrs
# Format: functional
# Details: ATCC 6538, 18 h
# How it was run: as §2
row,SMILES,MBC
1,Cc1nc(NC(=S)Nc2ccc(F)cc2)sc1C(=O)NN,6.25 µg/mL

# System: MDA-MB-468
# Experiment: Cytotoxicity against human MDA-MB-468 cells assessed as growth inhibition at 10 uM after 48 hrs by SRB assay
# Format: functional
# Details: MDA-MB-468, 48 h, read-out: GI
# How it was run: as §1
row,SMILES,inhibition of growth at 10 µM
1,Cc1nc(NC(=S)Nc2ccc(F)cc2)sc1C(=O)NN,5.5%

# System: not listed separately
# Experiment: Cytotoxicity against human NCI-ADR-RES cells assessed as growth inhibition at 10 uM after 48 hrs by SRB assay
# Format: functional
# Details: read-out: GI
# How it was run: as §1
row,SMILES,inhibition of growth at 10 µM
1,Cc1nc(NC(=S)Nc2ccc(F)cc2)sc1C(=O)NN,10%

# System: SF-268
# Experiment: Cytotoxicity against human SF268 cells assessed as growth inhibition at 10 uM after 48 hrs by SRB assay
# Format: functional
# Details: SF-268, 48 h, read-out: GI
# How it was run: as §1
row,SMILES,inhibition of growth at 10 µM
1,Cc1nc(NC(=S)Nc2ccc(F)cc2)sc1C(=O)NN,< 10%

# System: PC-3
# Experiment: Cytotoxicity against human PC3 cells assessed as growth inhibition at 10 uM after 48 hrs by SRB assay
# Format: functional
# Details: PC-3, 48 h, read-out: GI
# How it was run: as §1
row,SMILES,inhibition of growth at 10 µM
1,Cc1nc(NC(=S)Nc2ccc(F)cc2)sc1C(=O)NN,2.36%

# System: Staphylococcus aureus
# Experiment: Antibacterial activity against Staphylococcus aureus ATCC 6538 assessed as growth inhibition at 1 mg/mL after 24 hrs by agar-cup diffusion method
# Format: functional
# Details: ATCC 6538, 24 h, read-out: DIZ
# How it was run: as §3
row,SMILES,zone of inhibition at 1000 µg/mL
1,Cc1nc(NC(=S)Nc2ccc(F)cc2)sc1C(=O)NN,> 13 mm

# System: IGROV-1
# Experiment: Cytotoxicity against human IGROV1 cells assessed as growth inhibition at 10 uM after 48 hrs by SRB assay
# Format: functional
# Details: IGROV-1, 48 h, read-out: GI
# How it was run: as §1
row,SMILES,inhibition of growth at 10 µM
1,Cc1nc(NC(=S)Nc2ccc(F)cc2)sc1C(=O)NN,6.51%

# System: Pseudomonas aeruginosa
# Experiment: Antibacterial activity against Pseudomonas aeruginosa ATCC 27853 assessed as growth inhibition after 48 hrs by two-fold serial dilution assay
# Format: functional
# Details: ATCC 27853, 48 h
# How it was run: as §4
row,MIC,SMILES
1,50 µg/mL,Cc1nc(NC(=S)Nc2ccc(F)cc2)sc1C(=O)NN

# System: CCRF-CEM
# Experiment: Cytotoxicity against human CCRF-CEM cells assessed as growth inhibition at 10 uM after 48 hrs by SRB assay
# Format: functional
# Details: read-out: GI
# How it was run: as §1
row,SMILES,inhibition of growth at 10 µM
1,Cc1nc(NC(=S)Nc2ccc(F)cc2)sc1C(=O)NN,< 10%

# System: UACC-62
# Experiment: Cytotoxicity against human UACC62 cells assessed as growth inhibition at 10 uM after 48 hrs by SRB assay
# Format: functional
# Details: UACC-62, 48 h, read-out: GI
# How it was run: as §1
row,SMILES,inhibition of growth at 10 µM
1,Cc1nc(NC(=S)Nc2ccc(F)cc2)sc1C(=O)NN,10.8%

# System: SNB-75
# Experiment: Cytotoxicity against human SNB75 cells assessed as growth inhibition at 10 uM after 48 hrs by SRB assay
# Format: functional
# Details: SNB-75, 48 h, read-out: GI
# How it was run: as §1
row,SMILES,inhibition of growth at 10 µM
1,Cc1nc(NC(=S)Nc2ccc(F)cc2)sc1C(=O)NN,7.19%

# System: HCC 2998
# Experiment: Cytotoxicity against human HCC2998 cells assessed as growth inhibition at 10 uM after 48 hrs by SRB assay
# Format: functional
# Details: HCC 2998, 48 h, read-out: GI
# How it was run: as §1
row,SMILES,inhibition of growth at 10 µM
1,Cc1nc(NC(=S)Nc2ccc(F)cc2)sc1C(=O)NN,10.5%

# System: Bacillus spizizenii
# Experiment: Bactericidal activity against Bacillus subtilis ATCC 6633 after 18 hrs
# Format: functional
# Details: ATCC 6633, 18 h
# How it was run: as §2
row,SMILES,MBC
1,Cc1nc(NC(=S)Nc2ccc(F)cc2)sc1C(=O)NN,12.5 µg/mL

# System: NCI-H322M
# Experiment: Cytotoxicity against human NCI-H322M cells assessed as growth inhibition at 10 uM after 48 hrs by SRB assay
# Format: functional
# Details: read-out: GI
# How it was run: as §1
row,SMILES,inhibition of growth at 10 µM
1,Cc1nc(NC(=S)Nc2ccc(F)cc2)sc1C(=O)NN,15.1%

# System: Pseudomonas aeruginosa
# Experiment: Antibacterial activity against Pseudomonas aeruginosa ATCC 27853 assessed as growth inhibition at 1 mg/mL after 24 hrs by agar-cup diffusion method
# Format: functional
# Details: ATCC 27853, 24 h, read-out: DIZ
# How it was run: as §3
row,SMILES,zone of inhibition at 1000 µg/mL
1,Cc1nc(NC(=S)Nc2ccc(F)cc2)sc1C(=O)NN,> 13 mm

# System: SW-620
# Experiment: Cytotoxicity against human SW620 cells assessed as growth inhibition at 10 uM after 48 hrs by SRB assay
# Format: functional
# Details: SW-620, 48 h, read-out: GI
# How it was run: as §1
row,SMILES,inhibition of growth at 10 µM
1,Cc1nc(NC(=S)Nc2ccc(F)cc2)sc1C(=O)NN,6.48%

# System: MCF7
# Experiment: Cytotoxicity against human MCF7 cells assessed as growth inhibition at 10 uM after 48 hrs by SRB assay
# Format: functional
# Details: MCF7, 48 h, read-out: GI
# How it was run: as §1
row,SMILES,inhibition of growth at 10 µM
1,Cc1nc(NC(=S)Nc2ccc(F)cc2)sc1C(=O)NN,< 10%
